High-throughput results from PubChem BioAssay.
E-selectin induc: E-selectin induction in HUVECs, primary screen, imaging, HUVEC, immunofluorescence imaging, single point; normalized: neutral wells 0, TNF-alpha wells 100; activation, % at 7.58 µM; actives 0.37% (n = 260,000); AID 686992, 2013;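 active = mean E-selectin-positive cell signal at least 10% of the positive control, reached in at least 60% of replicates, without over 20% cell loss; inconclusive = no rule given, readout overlaps actives, possibly toxicity-flagged; inactive = the rest, including those meeting only one limit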
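Assay system: HUVEC primary endothelial cells. Input: 3,000 HUVEC seeded per well. Doses: one compound dose added by pin transfer. Read-out basis: % PE-positive cells. Benchmarks: TNF-alpha high, DMSO low. Detection: immunofluorescence imaging. Buffer or medium: EGM-2, gelatin.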
ERAP1 inh: human ERAP1 aminopeptidase inhibitors, primary screen, biochemical, single point, plate reader. Endoplasmic reticulum aminopeptidase 1 (Homo sapiens), Q9NZ08. recombinant ERAP1, Leu-AMC fluorescence, 60 min. inhibition, % at 10.7 µM. actives 0.15% (n = 340,000). AID 652197, 2013;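 active = mean replicate inhibition of at least 30%, or all replicates individually reaching that 30% level; inactive = mean below 30% and not every replicate reaching it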
FGF22 binding: binders of human FGF22 protein, primary screen, FGF22 synaptogenesis inhibitor project, biophysical, thermal shift, single point; activity (Tm shift, normalised), % at 9.99 µM; recombinant FGF22 thermal shift, SYPRO orange fluorescence; percent of sucrose octasulfate shift, DMSO zero; Fibroblast growth factor 22 (Homo sapiens), Q9HCT0; AID 651658, 2012; actives 1.5% (n = 340,000);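 active = mean Tm shift, scaled 0 neutral to 100 positive control, at about 1.3% or above, every replicate too, limit read from the data; inconclusive = no clear call, values can overlap the other calls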
Target sequence (Q9HCT0 whole entry, looked up): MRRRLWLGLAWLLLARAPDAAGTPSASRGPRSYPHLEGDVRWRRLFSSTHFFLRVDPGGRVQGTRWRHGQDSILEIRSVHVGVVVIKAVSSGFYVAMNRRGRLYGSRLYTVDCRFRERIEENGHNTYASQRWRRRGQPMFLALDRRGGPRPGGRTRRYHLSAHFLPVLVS
DENV2 CPE rescue: inhibitors of DENV2 cytopathic effect, primary screen, cell-based, plate reader, single concentration. DENV2-infected cells, cytopathic effect rescue. AID 651640, 2012. CPE inhibition, % at 9.99 µM. actives 1.7% (n = 350,000); in the data active = CPE inhibition above about 20%, passing the limit was not always enough; inconclusive = no clear call, values can overlap the other calls; tested in BHK-21 cells
CFTR F508del cor: F508del CFTR correction, initial screen, CFBE line, single point. actives 0.36% (n = 350,000). CFBE cells, YFP halide quenching; stimulated with forskolin plus potentiator P3; % fluorescence drop versus neutral controls. activity (quench increase), % at 7.58 µM;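 active = mean added fluorescence quench of at least 8% versus neutral control, with both replicates also reaching 8%; inconclusive = only one of the mean or replicate conditions met; inactive = mean below 8% and not both replicates reaching 8%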;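 also: cells transiently co-express mutant CFTR-F508del with the halide-sensitive YFP; corrector assay measuring rescue of mutant channel to the surface after 24 h compound exposure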
Large screens that a line does not name were inactive; ! = not confirmed by another sample. Shown are actives, neighbours in structure and some others; about 3.7% of the full set was active somewhere.

Cc1cc2nc(-c3ccc[nH]c3=O)n(Cc3cccc(F)c3)c2cc1C	none
Cc1cccc(OCC(=O)NCC(=O)N/N=C/c2ccc(O)cc2O)c1	none (no result: DENV2 CPE rescue)
Cc1ccc(NC2=NCC(=O)N2C2CCCC2)cc1C	none
CCCn1c(-c2ccc[nH]c2=O)nc2cc(C)c(C)cc21	DENV2 CPE rescue 25 (no result: E-selectin induc)
O=C(C[C@H]1CC[C@@H]2[C@H](COC[C@@H](O)CN2S(=O)(=O)c2ccc(Cl)cc2)O1)N[C@H]1CCN(Cc2ccccc2)C1	none
O=C(c1cccc(Oc2ccccc2)c1)N1CCOCC1	none
CSCCC(NS(=O)(=O)c1cccs1)C(=O)NCc1ccc(C)cc1 (configuration not stated)	none (no result: E-selectin induc)
COc1ccccc1S(=O)(=O)N[C@H]1C=C[C@@H](CC(=O)N2CCCCC2)O[C@H]1CO	none
CC(C)Cn1cnc2c1c(=O)n(CC(=O)N(C)C)c(=O)n2Cc1ccccc1	FGF22 binding 44 (no result: E-selectin induc)
COc1cc(N2CCCC2)ccc1C=O	FGF22 binding 44 (no result: E-selectin induc)
CC(=O)N(C)C[C@@H]1Oc2cc(-c3ccccc3)ccc2S(=O)(=O)N([C@H](C)CO)C[C@H]1C	none (no result: CFTR F508del cor)
COc1ccc(CNC(=O)c2c(C)oc3c2C(=O)c2ccccc2C3=O)cc1	CFTR F508del cor 11.8
COc1ccc(NC(=O)N2CCC3(CC2)CN(C(=O)CN2CCOCC2)[C@@H](CO)c2[nH]c4cc(OC)ccc4c23)cc1	DENV2 CPE rescue 24.8
O=C(O)c1cc(NN=C2c3ccccc3-c3ccccc32)ccc1Cl	ERAP1 inh 30.7 (no result: E-selectin induc)
Cn1c(SCC(=O)N2CCCC2)nc2c(c1=O)SCC2	DENV2 CPE rescue 59
Cc1noc(C)c1NC(=O)N(C)C[C@@H]1OCCCC[C@H](C)Oc2ccc(NS(=O)(=O)c3ccc(Cl)cc3)cc2C(=O)N([C@@H](C)CO)C[C@H]1C	none (no result: E-selectin induc, FGF22 binding)
COc1ccc2c(c1)CCc1c(C(=O)Nc3ccn(Cc4ccc(C)cc4)n3)noc1-2	FGF22 binding 27.7 (no result: E-selectin induc)
CCOC(=O)CCCCCC(=O)Nc1ccc2c(c1)CC(=O)N([C@@H](C)CO)C[C@H](C)[C@@H](CN(C)C(=O)Nc1ccc3c(c1)OCO3)O2	DENV2 CPE rescue 45.9
Cc1cc(C=O)c(C)n1-c1ccc(Cl)c(C(=O)O)c1	ERAP1 inh 31.7 (no result: E-selectin induc)
O=C1ON=C(c2ccccc2[N+](=O)[O-])/C1=C/c1cccc([N+](=O)[O-])c1O	ERAP1 inh 64.6 (no result: E-selectin induc)
CN1c2ccc(C3=CCCCC3)cc2[C@@H]2[C@@H](CCN2S(=O)(=O)c2ccccc2)[C@@H]1CO	DENV2 CPE rescue inconclusive
O=C(OCC#CCSc1nnc(-c2cccc3ccccc23)o1)c1ccc(Cl)cc1	none
CC(C)NC(=O)N(C)C[C@H]1Oc2c(NC(=O)c3ccc(-c4nccs4)cc3)cccc2C(=O)N([C@@H](C)CO)C[C@H]1C	E-selectin induc 65!
CCn1c(SCC(=O)NCc2ccccc2)nnc1C(CO)NC(=O)c1ccccc1 (configuration not stated)	ERAP1 inh 32
O=C(C1CCOCC1)N1CC(=O)N2[C@@H](CO)[C@@H](c3ccc(C#CC4CCCCC4)cc3)[C@@H]2C1	none
CO[C@@H]1CN(C)C(=O)c2ccc(NC(=O)c3ccc4c(c3)OCO4)cc2OC[C@@H](C)N(CCC(F)(F)F)C[C@H]1C	none
O=C(CC(F)(F)F)N1C[C@@H]2[C@H](c3ccccc31)[C@@H](CO)N2C(=O)c1cccnc1	DENV2 CPE rescue 23
CN1C(=O)c2cc(NC(=O)C3CC3)ccc2OC[C@@H]2O[C@@H](CC(=O)NCc3ccccc3F)CC[C@@H]21	none (no result: FGF22 binding)
O=C(O)C[C@@H]1C[C@@H]2c3cc(NC(=O)CC4CC4)ccc3O[C@@H]2[C@H](CO)O1	DENV2 CPE rescue 30
O=C(CSc1nc2c(oc3ccccc32)c(=O)n1CC1CCCO1)NCc1ccccc1 (configuration not stated)	DENV2 CPE rescue 72
O=C(C1=C[C@@H](c2ccccc2)C[C@@H](OCc2ccc(CO)cc2)O1)N1CCN(Cc2ccc3c(c2)OCO3)CC1	CFTR F508del cor 8.8!
C[C@@H]1CCCCO[C@H](CN(C)Cc2ccc(Cl)c(Cl)c2)[C@H](C)CN([C@@H](C)CO)C(=O)c2cc(NC(=O)Nc3ccc(C(F)(F)F)cc3)ccc2O1	none
COc1cccc2c1OCC/C2=N\NC(=O)C(C)Oc1ccc([N+](=O)[O-])cc1 (configuration not stated)	FGF22 binding 62 (no result: E-selectin induc)
CC(=O)c1ccc(NC(=O)CSc2nc3nc(C)cc(C)n3n2)cc1	none
CC(=O)Oc1ccc(C(=O)Nc2cccc(-c3nnc(-c4ccco4)o3)c2)cc1	none
COc1ccccc1NC(=S)N(Cc1ccco1)Cc1cc2cc(C)cc(C)c2[nH]c1=O	CFTR F508del cor 10
COc1ccc2c3c(n(C)c2c1)[C@@H](CO)N(S(C)(=O)=O)CC31CCN(C(=O)CN(C)C)CC1	none (no result: ERAP1 inh, FGF22 binding)
N=C1/C(=C\c2ccc(-c3cc(Cl)cc(Cl)c3)o2)C(=O)N=C2SC=C(c3ccccc3)N12	none (no result: ERAP1 inh, FGF22 binding, DENV2 CPE rescue, CFTR F508del cor)
C[C@H](CO)N1C[C@H](C)[C@@H](CN(C)Cc2ccccc2)Oc2ncc(C#CCN(C)C)cc2C1=O	none
C[C@@H]1CCCCO[C@H](CN(C)C(=O)c2ccccc2)[C@@H](C)CN([C@H](C)CO)C(=O)c2cc(NC(=O)Nc3ccc(F)cc3)ccc2O1	DENV2 CPE rescue 31.5
C[C@@H]1CN([C@@H](C)CO)C(=O)c2cc(N(C)C)ccc2O[C@H]1CN(C)C(=O)Nc1ccc2c(c1)OCO2	DENV2 CPE rescue 40
CCN(C(=O)CSc1nncn1-c1ccccc1)c1c(N)n(Cc2ccccc2)c(=O)[nH]c1=O	none (no result: E-selectin induc)
COC(=O)C[C@H]1C[C@H]2c3cc(NC(=O)CC4CC4)ccc3O[C@H]2[C@H](CO)O1	none
CCCCNC(=O)/C(C#N)=C/c1ccc2c(c1)OCCO2	none (no result: CFTR F508del cor)
Cc1cccc(-n2nc(CC#N)c(C#N)c2N)c1	FGF22 binding 44 (no result: E-selectin induc)
O=C(O)COc1ccc(NC(=O)c2ccc(NC(=O)c3ccco3)cc2)cc1	FGF22 binding 44
COc1ccc(CC(=O)NC(C)c2nnc(SCC(=O)Nc3cc(C)ccc3OC)n2C)cc1 (configuration not stated)	FGF22 binding 1.6 (no result: E-selectin induc)
CN(C)CC(=O)N1[C@@H](CO)[C@@H](c2ccccc2)C12CN(C(=O)C1CCCC1)C2	none
Cc1c(C)n(CCN(C)C)c2ncnc(NCc3ccccc3)c12	none
CC[C@H](C)[C@H](NC(N)=O)C(=O)Nc1ccc(OC)c(Cl)c1	none (no result: ERAP1 inh)
